KCNK3 block: human KCNK3 channel inhibition, primary screen. O14649. CHO-KCNK3 thallium flux, FluxOR fluorescence; active compounds read low. actives 0.84% (n = 340,000). B-score at 10 µM. AID 602410;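 active = B-score under library mean minus 4 SD, starting fluorescence ratio at most library mean plus 5 SD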;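 also: more negative B-score means stronger inhibition of thallium flux through KCNK3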
hERG protect: hERG (human) protection from proarrhythmic block | CHO-hERG, FluxOR thallium flux, dofetilide IC70 present | Q12809 | activation (rescue from dofetilide block), less the hit threshold, % at 10 µM | actives 0.51% (n = 310,000);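 active = activation above the mean of controls blocked by dofetilide plus 5 SD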;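 also: thallium influx through hERG after potassium depolarization seen as dye fluorescence rise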
Target sequence (Q12809 whole entry, looked up): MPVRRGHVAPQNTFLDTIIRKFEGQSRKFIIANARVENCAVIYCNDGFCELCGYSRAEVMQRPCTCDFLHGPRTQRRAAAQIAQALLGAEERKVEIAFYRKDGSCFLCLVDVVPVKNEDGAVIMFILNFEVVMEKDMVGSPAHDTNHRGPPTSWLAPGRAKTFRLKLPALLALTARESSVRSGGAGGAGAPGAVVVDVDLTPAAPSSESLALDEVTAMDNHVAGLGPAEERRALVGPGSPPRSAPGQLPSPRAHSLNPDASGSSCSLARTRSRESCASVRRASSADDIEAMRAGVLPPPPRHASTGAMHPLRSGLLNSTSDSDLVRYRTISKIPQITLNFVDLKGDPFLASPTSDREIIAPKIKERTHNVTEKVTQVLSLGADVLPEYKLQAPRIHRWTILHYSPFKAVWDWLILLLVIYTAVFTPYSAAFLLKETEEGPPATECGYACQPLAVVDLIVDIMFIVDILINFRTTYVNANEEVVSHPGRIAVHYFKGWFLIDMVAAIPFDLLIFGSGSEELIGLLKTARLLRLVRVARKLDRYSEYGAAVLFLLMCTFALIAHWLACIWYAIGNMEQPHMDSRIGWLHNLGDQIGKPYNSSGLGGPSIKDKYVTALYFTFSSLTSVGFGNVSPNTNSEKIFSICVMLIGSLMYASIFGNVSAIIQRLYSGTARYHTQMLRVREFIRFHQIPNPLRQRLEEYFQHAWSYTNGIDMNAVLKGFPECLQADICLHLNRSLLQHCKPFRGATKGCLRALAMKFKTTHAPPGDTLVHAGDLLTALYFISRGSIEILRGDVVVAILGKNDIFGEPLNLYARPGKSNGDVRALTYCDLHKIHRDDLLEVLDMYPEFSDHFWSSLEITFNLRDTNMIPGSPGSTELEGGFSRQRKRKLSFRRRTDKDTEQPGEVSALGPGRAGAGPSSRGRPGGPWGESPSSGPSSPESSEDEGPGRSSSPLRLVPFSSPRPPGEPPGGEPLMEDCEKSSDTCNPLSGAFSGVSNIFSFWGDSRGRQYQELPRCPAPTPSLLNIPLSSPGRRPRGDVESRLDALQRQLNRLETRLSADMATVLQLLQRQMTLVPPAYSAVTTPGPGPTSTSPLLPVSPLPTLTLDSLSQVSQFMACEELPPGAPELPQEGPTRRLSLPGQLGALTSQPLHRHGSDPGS
Kir21 inh: Kir2.1 (mouse) channel inhibition; actives 0.85% (n = 310,000); B-score at 10 µM; HEK293-Kir2.1, FluxOR thallium flux fluorescence; active compounds read low; P35561; AID 1672;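 active = fluorescence ratio B-score at or below minus 3 SD of library scores, with starting-brightness B-score within 2 SD, cut at about -4.2 in these data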;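 also: channel flux triggered by added potassium and thallium sulfate stimulus; B-score of peak minus minimum fluorescence over baseline after thallium stimulus; more negative B-score means stronger Kir2.1 block with less thallium influx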
KCNQ1 act: potentiates or activates the human KCNQ1 potassium channel; B-score at 10 µM; P51787; CHO-K1 KCNQ1, thallium flux FluxOR fluorescence; active compounds read high; AID 2648; actives 0.35% (n = 310,000);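 active = fluorescence ratio B-score, a plate-corrected score, at least three library SD, with initial intensity B-score within 5 SD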
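Schedule – 37 °C overnight plating, 90-min dark dye load, 20-min compound pretreatment · System – stable KCNQ1 CHO-K1 line · Probe or stimulus – thallium- and potassium-containing depolarizing buffer · Measured by – kinetic FluxOR fluorescence, 10 s baseline plus 110 s post-stimulus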
KCNQ1 inh: blocks the human KCNQ1 potassium channel. P51787. CHO-K1 KCNQ1, FluxOR thallium flux fluorescence; active compounds read high. B-score at 10 µM. actives 1.3% (n = 310,000). AID 2642;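 active = compounds whose thallium flux B-score, printed positive for inhibition, exceeds three library SD while starting fluorescence stays within three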;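 also: channel opened by potassium depolarization with thallium stimulus after 20 min compound exposure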
KCNK9 block: blocks the human KCNK9 two-pore domain potassium channel; Q9NPC2; HEK293 KCNK9, FluxOR thallium flux fluorescence; active compounds read low; B-score at 10 µM; actives 1.2% (n = 310,000); AID 488922;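 active = ratio B-score over 3 SD below the library mean, with starting fluorescence within 5 SD of its mean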;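 also: negative B-score means less thallium flux so channel inhibition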
The depositor's hits bear a star; i = inactive; · = no result given. Hits are enriched below; roughly 3.8% of the tested compounds scored in any of these assays.

SMILES	KCNK3 block	hERG protect	Kir21 inh	KCNQ1 act	KCNQ1 inh	KCNK9 block
O=C(Nc1ccc(N2CCCC2)c(Cl)c1)c1ccco1	i	-6	1.1	i	i	i
Nc1nc(SCc2ccccn2)c2ncn(C3CCCC3)c2n1	i	·	·	·	·	·
COc1cccc(COC(=O)c2cc(S(=O)(=O)N3CCCCC3)ccc2N2CCOCC2)c1OC	i	-6	1.5	i	i	i
C/C(=N\N=C(c1ccccc1)c1ccccc1)c1ccco1	i	-15	1.8	i	7*	i
Cc1ccc(-n2nc3ccc(N)cc3n2)cc1Cl	i	-2	-0.1	i	i	i
Cc1[nH]n(-c2ccccc2)c(=O)c1N=Nc1ccc(C(N)=O)cc1	i	10*	-0.16	i	i	i
O=C(Cn1c(-c2ccccc2Cl)nc2ccccc21)Nc1cccc(Cl)c1	i	-8	-0.82	i	i	-7.5*
Cc1ccc(C2CC(=O)NC(SCc3ccccc3)=C2C#N)cc1 (stereo not drawn)	i	-11	-4.3*	i	i	i
COc1ccc(OC)c(/C=C/C(=O)N2CCN(S(=O)(=O)c3cc(C)ccc3C)CC2)c1	i	·	·	·	·	·
COC1(OC)N=C(N)C2(C#N)C(c3ccc(F)cc3)C12C#N (stereo not drawn)	i	-2	1.2	i	i	i
O=C(NCc1ccc(F)cc1)c1cc2sccc2n1Cc1ccc(F)cc1	·	-9	1.2	i	i	-10*
COc1cc(/C=C2\C(=O)ON=C2c2ccccc2)cc(Br)c1O	i	-31	-6.6*	i	7*	i
Cc1ccc2nc(/C(C#N)=C\c3ccc(N4CCCCC4)c([N+](=O)[O-])c3)[nH]c2c1	i	-18	0.24	i	8*	i
COc1ccc(S(=O)(=O)NCc2ccc(C(=O)N3CCN(Cc4ccccc4)CC3)cc2)cc1	i	-7	-4	i	i	i
Cc1c(C(=O)N2CCc3ccccc3C2)oc2ccc(S(=O)(=O)N3CCCCCC3)cc12	i	-18	0.45	i	i	-6.8*
Cc1nc(CS(=O)(=O)c2ccc(Cl)cc2)cc(Sc2ccc(Cl)cc2)n1	i	-8	-4.8*	i	i	-6.6*
CC(C)CCN1CCN(Cc2nc(-c3ccc(F)cc3)cs2)CC1CCO (stereo not drawn)	i	7.1*	0.04	i	i	i
C1CCN(CCCNC2C3CC4CC(C3)CC2C4)C1 (stereo not drawn)	i	-9	-11*	i	i	i
CC(C)(C)NS(=O)(=O)c1ccc(CCC(=O)NCc2ccc3c(c2)OCO3)cc1	i	-4	0.69	i	i	i
CC[C@@]12C(=O)N(c3cccc(Br)c3)C(=O)N1[C@H](c1ccc(OC)cc1)[C@@H]1C(=O)N(C(C)(C)C)C(=O)[C@@H]12	i	-10	-0.69	i	i	i
O=C(CSc1nnc(COc2ccc(F)cc2)o1)N1c2ccccc2CCc2ccccc21	i	-10	1.6	i	i	-13*
O=C(O)c1ccc2c(c1)C(=O)N(c1cc([N+](=O)[O-])ccn1)C2=O	i	5.2*	0.09	i	i	i
COC(=O)c1ccc(Oc2nc(Nc3ccc(C)c(C)c3)nc(N(C)C)n2)cc1	i	-14	0.22	i	6*	i
O=C(N/N=C/c1ccc(OC(F)F)cc1)C1=COCCO1	i	16*	-2.2	i	i	i
COC(=O)CSc1nc(C(C)C)nc2ccccc12	i	-8	-2.7	i	i	i
SMILES	KCNK3 block	hERG protect	Kir21 inh	KCNQ1 act	KCNQ1 inh	KCNK9 block
COc1ccc(Cc2n[nH]c(=S)n2Cc2ccccc2)cc1Cl	i	-5	-5*	i	i	i
CN(C)S(=O)(=O)c1ccc(-n2cccc2)cc1	i	-4	0.87	i	i	i
COc1ccc(C(=O)NC(=S)Nc2ccc(CN3CCOCC3)cc2)cc1OC	i	-5	-0.87	i	i	i
COc1ccc(F)c(CN2CCC(n3nccc3NC(=O)CCCc3ccccc3)CC2)c1	i	0	-0.2	i	i	i
O=C(CNC(=O)c1ccco1)OCc1ccc(Br)cc1	i	-9	1.6	i	i	i
Cc1ccc(S(=O)c2ccc(NC(=O)C3CC3)cc2C#N)cc1 (stereo not drawn)	i	-13	-4.4	i	i	i
COc1ccccc1Nc1c2ccccc2nc2ccccc12	i	-12	-5*	i	i	i
Cc1cc(Cl)cc(C)c1OCCOCCNCc1ccccc1	i	-14	-12*	i	i	i
O=C(O)COc1ccccc1C(Nc1cccnc1)c1cc(Cl)c2cccnc2c1O (stereo not drawn)	i	-9	0.66	i	i	i
Cc1ccc(S(=O)(=O)N2CCN=C2SCc2cccnc2)cc1	i	-3	-4.8*	i	i	i
S=c1[nH]cnc2sc(Nc3ccccc3)nc12	i	-3	-0.3	i	i	i
CCOc1ccc(CN2CCN(CC(O)Cn3c4ccccc4c4ccccc43)CC2)cc1 (stereo not drawn)	i	-18	-1.2	i	i	i
COc1ccc(OCC(=O)OCCNC(=O)c2cccnc2)cc1	i	-8	0.01	i	i	i
CCC(C)C(=O)Nc1nc2c(s1)C(=O)CC(C)(C)C2 (stereo not drawn)	i	-7	0.55	i	i	i
CC(=O)Nc1ccc(NC(=O)C(C)Oc2ccc(Cl)cc2Cl)cc1 (stereo not drawn)	i	-7	-1.1	i	i	i
Cc1cc(O)c(C(C)C)cc1NC(=O)Nc1cccc2ccccc12	i	-14	0.51	i	i	i
CC(C)(C)Nc1c2ccccc2nc2ccccc12	i	-8	-4.5*	i	i	i
N#Cc1c(NC(=O)CSc2n[nH]c(Cc3ccccc3)n2)oc(-c2ccccc2)c1-c1ccccc1	i	-7	0.42	i	9*	i
N#CCCCCN1CCCC1	i	-7	-0.05	i	i	i
O=c1[nH]c(CSc2nnc(COc3ccccc3)n2-c2ccccc2)nc2ccccc12	i	-5	-0.31	i	i	i
CCn1c(SCC(=O)N2CCN(c3ccccc3)CC2)nc2c(c1=O)SC(C)C2 (stereo not drawn)	i	-16	-1.4	i	i	i
COc1ccc2ccccc2c1C1CC(=O)N2CN(Cc3ccco3)CSC2=C1C#N (stereo not drawn)	i	-6	0.08	i	7*	i
